The record followed here is ChEMBL document CHEMBL2311528, “Synthesis of spirolactone-type diterpenoid derivatives from kaurene-type oridonin with improved antiproliferative effects and their apoptosis-inducing activity in human hepatoma Bel-7402 cells” (Eur J Med Chem, 2013).

In experiment [1] the test system is MGC-803. As to the kind of experiment: Antiproliferative activity against human MGC803 cells assessed as growth inhibition by MTT assay. The class given is functional, cell-based. In a few lines:
(§1)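 Cells treated in triplicate over a range of concentrations at 37 °C in humidified 5% CO2. At 72 h, MTT (5 mg/mL) was added for 4 h, followed by DMSO solubilisation and OD at 490 nm. IC50 is the concentration giving 50% growth inhibition, reported as mean ± S.D. of three independent experiments.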
(In general: Formazan colour is commonly taken as a measure of viable cells.)

Experiment [2] concerns K562. As to the kind of experiment: Antiproliferative activity against human K562 cells assessed as growth inhibition by MTT assay. The class given is functional, cell-based. In a few lines:
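K562 cells in log phase seeded at 5 × 10⁴ cells/mL and treated in triplicate across a 0.39–100 range. Cultures were kept at 37 °C in humidified 5% CO2. At 72 h, MTT (5 mg/mL) was added for 4 h, formazan was dissolved in DMSO, and OD was read at 490 nm. IC50 is the concentration giving 50% growth inhibition, reported as mean ± S.D. of three independent experiments.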

The subject of experiment [3] is Bel-7402. As to the kind of experiment: Antiproliferative activity against human Bel7402 cells assessed as growth inhibition by MTT assay. The class given is functional, cell-based. A digest of the protocol:
as §1

The nature of experiment [4]: Antiproliferative activity against human CaEs17 cells assessed as growth inhibition by MTT assay. The class given is functional, cell-based. A digest of the protocol:
as §1

The target of experiment [5] is Glutathione S-transferase P (Homo sapiens) (UniProt P09211). As to the kind of experiment: Inhibition of glutathione S-transferase pi in human Bel7402 cell lysates at 40 uM using CDNB and GSH as substrates by spectrophotometry. As to conditions: Bel-7402.
For experiment [6], the system named is Bel-7402. The experiment can be described thus: Induction of cell cycle arrest in human Bel7402 cells assessed as accumulation at G2/M phase at 0.6 uM incubated for 48 hrs by propidium iodide staining based flow cytometry (reference value: 4.75%). The class given is functional. In a few lines: (§2)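 Bel-7402 seeded at 5.0 × 10³ cells/well and grown 24 h at 37 °C. Exponentially growing cells were treated for 48 h, alongside untreated and DMSO-solvent controls. Cells were then centrifuged, fixed overnight in 70% ethanol at 4 °C, and analysed by flow cytometry for phase distribution.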

Experiment [7] relates to Bel-7402. As to the kind of experiment: Induction of apoptosis in human Bel7402 cells assessed as early apoptotic cells level at 0.6 uM incubated for 3 days by Annexin-V and propidium iodide double staining based flow cytometry (reference value: 4.5%). The class given is functional. Background: Flow cytometry measures light scatter and fluorescence of single cells or particles in a stream.

The subject of experiment [8] is K562. The experiment can be described thus: Potency index, ratio of IC50 for oridonin to IC50 for test compound against human K562 cells. The class given is functional.
Experiment [9] concerns Bel-7402. As to the kind of experiment: Induction of cell cycle arrest in human Bel7402 cells assessed as accumulation at G2/M phase at 0.8 uM incubated for 48 hrs by propidium iodide staining based flow cytometry (reference value: 4.75%). The class given is functional. In a few lines: as §2
The subject of experiment [10] is Bel-7402. The experiment can be described thus: Induction of cell cycle arrest in human Bel7402 cells assessed as accumulation at G2/M phase at 1 uM incubated for 48 hrs by propidium iodide staining based flow cytometry (reference value: 4.75%). The class given is functional. A digest of the protocol:
as §2

Experiment [11] relates to Bel-7402. The experiment can be described thus: Induction of apoptosis in human Bel7402 cells assessed as necrotic cells level at 0.8 uM incubated for 3 days by Annexin-V and propidium iodide double staining based flow cytometry (reference value: 0.5%). The class given is functional.
Experiment [12] relates to Bel-7402. The experiment can be described thus: Induction of apoptosis in human Bel7402 cells assessed as early apoptotic cells level at 0.8 uM incubated for 3 days by Annexin-V and propidium iodide double staining based flow cytometry (reference value: 4.5%). The class given is functional.
In experiment [13] the test system is Bel-7402. As to the kind of experiment: Potency index, ratio of IC50 for oridonin to IC50 for test compound against human Bel7402 cells. The class given is functional.
Experiment [14] concerns Bel-7402. As to the kind of experiment: Induction of cell cycle arrest in human Bel7402 cells assessed as accumulation at S phase at 0.6 uM incubated for 48 hrs by propidium iodide staining based flow cytometry (reference value: 31.89%). The class given is functional. In a few lines: as §2
Experiment [15] has as its system Bel-7402. The experiment can be described thus: Induction of apoptosis in human Bel7402 cells assessed as late apoptotic cells level at 0.6 uM incubated for 3 days by Annexin-V and propidium iodide double staining based flow cytometry (reference value: 2.4%). The class given is functional.
Experiment [16] concerns Bel-7402. As to the kind of experiment: Induction of apoptosis in human Bel7402 cells assessed as viable cells level at 0.8 uM incubated for 3 days by Annexin-V and propidium iodide double staining based flow cytometry (reference value: 92.6%). The class given is functional.
Experiment [17] has as its system Bel-7402. The experiment can be described thus: Induction of apoptosis in human Bel7402 cells assessed as late apoptotic cells level at 0.8 uM incubated for 3 days by Annexin-V and propidium iodide double staining based flow cytometry (reference value: 2.4%). The class given is functional.
In experiment [18] the test system is Bel-7402. The experiment can be described thus: Induction of apoptosis in human Bel7402 cells assessed as necrotic cells level at 1 uM incubated for 3 days by Annexin-V and propidium iodide double staining based flow cytometry (reference value: 0.5%). The class given is functional.
The test system of experiment [19] is Bel-7402. As to the kind of experiment: Induction of apoptosis in human Bel7402 cells assessed as viable cells level at 1 uM incubated for 3 days by Annexin-V and propidium iodide double staining based flow cytometry (reference value: 92.6%). The class given is functional.
Experiment [20] is described as follows: Potency index, ratio of IC50 for oridonin to IC50 for test compound against human CaEs17 cells. The class given is functional.
Experiment [21] deals with Bel-7402. The experiment can be described thus: Induction of cell cycle arrest in human Bel7402 cells assessed as accumulation at S phase at 1 uM incubated for 48 hrs by propidium iodide staining based flow cytometry (reference value: 31.89%). The class given is functional. A digest of the protocol: as §2
Experiment [22] concerns Bel-7402. As to the kind of experiment: Induction of cell cycle arrest in human Bel7402 cells assessed as accumulation at G1 phase at 1 uM incubated for 48 hrs by propidium iodide staining based flow cytometry (reference value: 63.86%). The class given is functional. In a few lines:
as §2

Experiment [23] concerns Bel-7402. The experiment can be described thus: Induction of cell cycle arrest in human Bel7402 cells assessed as accumulation at S phase at 0.8 uM incubated for 48 hrs by propidium iodide staining based flow cytometry (reference value: 31.89%). The class given is functional. A digest of the protocol:
as §2

The subject of experiment [24] is Bel-7402. The experiment can be described thus: Induction of cell cycle arrest in human Bel7402 cells assessed as accumulation at G1 phase at 0.6 uM incubated for 48 hrs by propidium iodide staining based flow cytometry (reference value: 63.86%). The class given is functional. A digest of the protocol:
as §2

Experiment [25] has as its system Bel-7402. The experiment can be described thus: Induction of apoptosis in human Bel7402 cells assessed as necrotic cells level at 0.6 uM incubated for 3 days by Annexin-V and propidium iodide double staining based flow cytometry (reference value: 0.5%). The class given is functional.
Experiment [26] has as its system Bel-7402. As to the kind of experiment: Induction of apoptosis in human Bel7402 cells assessed as viable cells level at 0.6 uM incubated for 3 days by Annexin-V and propidium iodide double staining based flow cytometry (reference value: 92.6%). The class given is functional.
Experiment [27] concerns Bel-7402. The experiment can be described thus: Induction of cell cycle arrest in human Bel7402 cells assessed as accumulation at G1 phase at 0.8 uM incubated for 48 hrs by propidium iodide staining based flow cytometry (reference value: 63.86%). The class given is functional. A digest of the protocol: as §2
Experiment [28] relates to Bel-7402. The experiment can be described thus: Induction of apoptosis in human Bel7402 cells assessed as early apoptotic cells level at 1 uM incubated for 3 days by Annexin-V and propidium iodide double staining based flow cytometry (reference value: 4.5%). The class given is functional.
Experiment [29] has as its system Bel-7402. As to the kind of experiment: Induction of apoptosis in human Bel7402 cells assessed as late apoptotic cells level at 1 uM incubated for 3 days by Annexin-V and propidium iodide double staining based flow cytometry (reference value: 2.4%). The class given is functional.
Experiment [30] concerns MGC-803. The experiment can be described thus: Potency index, ratio of IC50 for oridonin to IC50 for test compound against human MGC803 cells. The class given is functional.

Chain of Glutathione S-transferase P (Homo sapiens) (P09211 2-210 limits assumed): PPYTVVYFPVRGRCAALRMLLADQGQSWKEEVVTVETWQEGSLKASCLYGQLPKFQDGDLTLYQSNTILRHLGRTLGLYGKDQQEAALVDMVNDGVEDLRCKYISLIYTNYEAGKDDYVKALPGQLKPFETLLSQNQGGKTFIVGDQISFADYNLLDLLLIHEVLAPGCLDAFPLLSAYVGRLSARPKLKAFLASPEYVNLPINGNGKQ

Take `C=C1C(=O)[C@@]23C(=O)OC[C@]4([C@@H](OC(C)=O)CCC(C)(C)[C@H]4C=O)[C@@H]2CC[C@H]1[C@H]3OC(C)=O`: the IC50 in [1] is 3.47 µM; in [2], 1.74 µM; in [3] it was 3.96 µM; in experiment [4] it was 2.8 µM. The inhibition in experiment [5] is 7.08%.
With `C=C1C(=O)[C@@]23C(=O)OC[C@]4([C@@H](OC(C)=O)CCC(C)(C)[C@H]4C=O)[C@@H]2CC[C@H]1[C@H]3OC(=O)c1ccc(OC)cc1`, the concentration for half-maximal inhibition (IC50) in experiment [1] was found to be 2.53 µM; in [2], 1.92 µM; in experiment [3], 2.47 µM; in [4], 1.96 µM.
On to `CC(=O)O[C@H]1C(=O)[C@@]2(C)[C@H]([C@H](OC(=O)c3ccccc3)[C@]3(O)C[C@H](OC(=O)[C@H](O)[C@@H](NC(=O)c4ccccc4)c4ccccc4)C(C)=C1C3(C)C)[C@]1(OC(C)=O)CO[C@@H]1C[C@@H]2O` [PACLITAXEL], for which the IC50 in experiment [4] amounted to 0.43 µM.
In the case of `C=C1C(=O)[C@@]23C(=O)OC[C@]4([C@@H](OC(C)=O)CCC(C)(C)[C@H]4C=O)[C@@H]2CC[C@H]1[C@H]3OC(=O)c1ccc(C(F)(F)F)cc1`, the IC50 in experiment [1] worked out at 5.54 µM; in experiment [2], 3.15 µM; in experiment [3], 5.09 µM; in experiment [4], 9.16 µM.
Regarding `C=C1C(=O)[C@@]23C(=O)OC[C@]4([C@@H](OC(C)=O)CCC(C)(C)[C@H]4C=O)[C@@H]2CC[C@H]1[C@H]3OC(=O)CC`, the IC50 in experiment [1] turned out to be 3.22 µM; in [2], 1.5 µM; in experiment [3] it was 3.78 µM; in [4], 2.77 µM.
As for `C=C1C(=O)[C@@]23C(=O)OC[C@]4([C@@H](OC(C)=O)CCC(C)(C)[C@H]4C=O)[C@@H]2CC[C@H]1[C@H]3OC(=O)c1ccccc1Cl`, the Activity in [6] was found to be 23.2%; in experiment [7] it was 8.8%; in [9], 53.3%; in [10], 92.16%; in experiment [11], 0.3%; in experiment [12], 9.6%. Moreover, the Activity was determined as 20.73% in [14]; 3.8% in experiment [15]; 80.9% in [16]; 9.3% in experiment [17]; 0.6% in experiment [18]; 66% in experiment [19]. Besides, the Activity in [21] is on record as 0%; in experiment [22] it was 7.84%; in [23] it was 5.28%; in [24], 56.07%; in [25], 0.1%; in experiment [26], 87.2%. For the same compound, the Activity in [27] is recorded as 41.69%; in experiment [28], 21%; in experiment [29] it was 12.4%. Moreover, the “Ratio IC50” value in experiment [8] is recorded as 12; in experiment [13], 5; in experiment [20], 18; in experiment [30], 4. In addition, the IC50 in [1] worked out at 1.28 µM; in experiment [2] it was 0.39 µM; in experiment [3], 1.39 µM; in experiment [4], 0.6 µM. The same compound yielded an inhibition in experiment [5] of 0%.
For the compound `C=C1C(=O)[C@@]23C(=O)OC[C@]4([C@@H](OC(C)=O)CCC(C)(C)[C@H]4C=O)[C@@H]2CC[C@H]1[C@H]3OC(=O)c1ccc([N+](=O)[O-])cc1`, the IC50 amounted to 1.98 µM in experiment [1], 1.14 µM in experiment [2], 1.74 µM in experiment [3] and 1.6 µM in experiment [4].
`C=C1C(=O)[C@@]23C(=O)OC[C@]4([C@@H](OC(C)=O)CCC(C)(C)[C@H]4C=O)[C@@H]2CC[C@H]1[C@H]3OC(=O)c1ccccc1`: the IC50 was determined as 2.18 µM in experiment [1], 1.4 µM in experiment [2], 3.05 µM in experiment [3] and 1.99 µM in experiment [4].
The like results for `C=C1C(=O)[C@@]23C(=O)OC[C@]4([C@@H](OC(C)=O)CCC(C)(C)[C@H]4C=O)[C@@H]2CC[C@H]1[C@H]3OC(=O)c1ccc(Cl)cc1` were, in that order, 1.73 µM, 0.87 µM, 1.51 µM and 1.25 µM.
The matching figures for `C=C1C(=O)[C@@]23C(=O)OC[C@]4([C@@H](OC(C)=O)CCC(C)(C)[C@H]4C=O)[C@@H]2CC[C@H]1[C@H]3OC(=O)CCCC`: 2.49 µM, 1.56 µM, 3.64 µM and 2.85 µM.
Consider `C=C1C(=O)[C@@]23C(=O)OC[C@]4([C@@H](OC(C)=O)CCC(C)(C)[C@H]4C=O)[C@@H]2CC[C@H]1[C@H]3OC(=O)c1ccc(C)cc1`, for which the IC50 in [1] worked out at 1.9 µM; in experiment [2], 1.31 µM; in experiment [3], 2.09 µM; in [4], 1.83 µM.

Usually IC50 stands for the midpoint of a concentration-inhibition curve. Usually inhibition stands for the change of the read-out against control, counted positive when it falls. A high value points to a response far below the control.
